Laboratory results from ChEMBL document CHEMBL5661979, “Pharmacological inhibition of BMK1 suppresses tumor growth through promyelocytic leukemia protein” (Cancer Cell, 2010).

Key:
[1] = molecular target: T1, Non-receptor tyrosine-protein kinase TNK1 (Homo sapiens) (UniProt Q13470); assay: Inhibition of TNK1 (unknown origin) assessed as remaining activity at 10 uM by ATP-competition binding assay relative to control
T1 sequence (whole entry): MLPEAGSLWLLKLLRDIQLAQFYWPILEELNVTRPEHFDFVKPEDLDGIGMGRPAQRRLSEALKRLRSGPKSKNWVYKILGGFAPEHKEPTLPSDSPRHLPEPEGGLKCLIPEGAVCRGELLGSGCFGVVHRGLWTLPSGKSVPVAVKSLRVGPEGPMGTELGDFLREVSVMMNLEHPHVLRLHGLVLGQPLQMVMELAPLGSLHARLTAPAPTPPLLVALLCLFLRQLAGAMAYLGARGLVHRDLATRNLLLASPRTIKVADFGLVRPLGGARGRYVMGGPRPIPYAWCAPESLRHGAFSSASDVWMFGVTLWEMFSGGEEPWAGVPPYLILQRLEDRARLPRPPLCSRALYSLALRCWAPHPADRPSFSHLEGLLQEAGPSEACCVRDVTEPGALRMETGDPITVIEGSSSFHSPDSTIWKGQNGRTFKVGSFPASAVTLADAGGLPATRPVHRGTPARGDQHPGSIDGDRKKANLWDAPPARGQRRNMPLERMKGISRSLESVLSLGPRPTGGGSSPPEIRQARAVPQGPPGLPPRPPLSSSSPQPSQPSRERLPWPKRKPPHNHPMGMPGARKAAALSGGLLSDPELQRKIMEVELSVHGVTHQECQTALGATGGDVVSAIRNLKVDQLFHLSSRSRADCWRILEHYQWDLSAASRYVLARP

[2] = molecular target: Ribosomal protein S6 kinase alpha-3 (Homo sapiens, UniProt P51812); assay: Inhibition of RSK2 domain 2 in human HeLa cells lysate pre incubated for 15 mins followed by ATP acyl phosphate probe addition and measured after 10 mins by LC-MS/MS analysis; assay type: subcellular
Sequence of Ribosomal protein S6 kinase alpha-3 (P51812 whole entry, the tested form may be a part): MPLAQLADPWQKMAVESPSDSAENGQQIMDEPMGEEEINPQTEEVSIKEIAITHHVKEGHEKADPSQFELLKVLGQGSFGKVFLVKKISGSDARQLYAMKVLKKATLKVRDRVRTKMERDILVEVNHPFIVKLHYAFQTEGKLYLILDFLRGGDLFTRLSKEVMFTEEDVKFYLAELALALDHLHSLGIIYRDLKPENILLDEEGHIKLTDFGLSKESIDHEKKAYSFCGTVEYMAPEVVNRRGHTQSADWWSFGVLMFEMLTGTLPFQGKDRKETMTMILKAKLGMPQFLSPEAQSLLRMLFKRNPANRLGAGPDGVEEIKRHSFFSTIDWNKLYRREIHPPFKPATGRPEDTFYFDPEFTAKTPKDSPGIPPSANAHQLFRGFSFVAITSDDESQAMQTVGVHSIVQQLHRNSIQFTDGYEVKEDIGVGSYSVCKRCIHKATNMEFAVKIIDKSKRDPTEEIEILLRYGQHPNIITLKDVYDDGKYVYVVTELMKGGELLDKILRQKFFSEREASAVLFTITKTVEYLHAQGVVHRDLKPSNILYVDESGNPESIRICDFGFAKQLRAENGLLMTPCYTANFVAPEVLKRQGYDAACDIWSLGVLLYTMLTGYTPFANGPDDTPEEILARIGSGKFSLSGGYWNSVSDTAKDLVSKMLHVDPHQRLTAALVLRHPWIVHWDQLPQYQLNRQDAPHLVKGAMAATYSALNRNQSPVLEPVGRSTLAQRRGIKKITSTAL

[3] = molecular target: Phosphatidylinositol 4-kinase alpha (Homo sapiens, UniProt P42356); assay: Inhibition of PIK4CA in human HeLa cells lysate at 50 uM pre incubated for 15 mins followed by ATP acyl phosphate probe addition and measured after 10 mins by LC-MS/MS analysis relative to control; assay type: subcellular; conditions: time 25.0 min
Sequence of Phosphatidylinositol 4-kinase alpha (P42356 whole entry, looked up): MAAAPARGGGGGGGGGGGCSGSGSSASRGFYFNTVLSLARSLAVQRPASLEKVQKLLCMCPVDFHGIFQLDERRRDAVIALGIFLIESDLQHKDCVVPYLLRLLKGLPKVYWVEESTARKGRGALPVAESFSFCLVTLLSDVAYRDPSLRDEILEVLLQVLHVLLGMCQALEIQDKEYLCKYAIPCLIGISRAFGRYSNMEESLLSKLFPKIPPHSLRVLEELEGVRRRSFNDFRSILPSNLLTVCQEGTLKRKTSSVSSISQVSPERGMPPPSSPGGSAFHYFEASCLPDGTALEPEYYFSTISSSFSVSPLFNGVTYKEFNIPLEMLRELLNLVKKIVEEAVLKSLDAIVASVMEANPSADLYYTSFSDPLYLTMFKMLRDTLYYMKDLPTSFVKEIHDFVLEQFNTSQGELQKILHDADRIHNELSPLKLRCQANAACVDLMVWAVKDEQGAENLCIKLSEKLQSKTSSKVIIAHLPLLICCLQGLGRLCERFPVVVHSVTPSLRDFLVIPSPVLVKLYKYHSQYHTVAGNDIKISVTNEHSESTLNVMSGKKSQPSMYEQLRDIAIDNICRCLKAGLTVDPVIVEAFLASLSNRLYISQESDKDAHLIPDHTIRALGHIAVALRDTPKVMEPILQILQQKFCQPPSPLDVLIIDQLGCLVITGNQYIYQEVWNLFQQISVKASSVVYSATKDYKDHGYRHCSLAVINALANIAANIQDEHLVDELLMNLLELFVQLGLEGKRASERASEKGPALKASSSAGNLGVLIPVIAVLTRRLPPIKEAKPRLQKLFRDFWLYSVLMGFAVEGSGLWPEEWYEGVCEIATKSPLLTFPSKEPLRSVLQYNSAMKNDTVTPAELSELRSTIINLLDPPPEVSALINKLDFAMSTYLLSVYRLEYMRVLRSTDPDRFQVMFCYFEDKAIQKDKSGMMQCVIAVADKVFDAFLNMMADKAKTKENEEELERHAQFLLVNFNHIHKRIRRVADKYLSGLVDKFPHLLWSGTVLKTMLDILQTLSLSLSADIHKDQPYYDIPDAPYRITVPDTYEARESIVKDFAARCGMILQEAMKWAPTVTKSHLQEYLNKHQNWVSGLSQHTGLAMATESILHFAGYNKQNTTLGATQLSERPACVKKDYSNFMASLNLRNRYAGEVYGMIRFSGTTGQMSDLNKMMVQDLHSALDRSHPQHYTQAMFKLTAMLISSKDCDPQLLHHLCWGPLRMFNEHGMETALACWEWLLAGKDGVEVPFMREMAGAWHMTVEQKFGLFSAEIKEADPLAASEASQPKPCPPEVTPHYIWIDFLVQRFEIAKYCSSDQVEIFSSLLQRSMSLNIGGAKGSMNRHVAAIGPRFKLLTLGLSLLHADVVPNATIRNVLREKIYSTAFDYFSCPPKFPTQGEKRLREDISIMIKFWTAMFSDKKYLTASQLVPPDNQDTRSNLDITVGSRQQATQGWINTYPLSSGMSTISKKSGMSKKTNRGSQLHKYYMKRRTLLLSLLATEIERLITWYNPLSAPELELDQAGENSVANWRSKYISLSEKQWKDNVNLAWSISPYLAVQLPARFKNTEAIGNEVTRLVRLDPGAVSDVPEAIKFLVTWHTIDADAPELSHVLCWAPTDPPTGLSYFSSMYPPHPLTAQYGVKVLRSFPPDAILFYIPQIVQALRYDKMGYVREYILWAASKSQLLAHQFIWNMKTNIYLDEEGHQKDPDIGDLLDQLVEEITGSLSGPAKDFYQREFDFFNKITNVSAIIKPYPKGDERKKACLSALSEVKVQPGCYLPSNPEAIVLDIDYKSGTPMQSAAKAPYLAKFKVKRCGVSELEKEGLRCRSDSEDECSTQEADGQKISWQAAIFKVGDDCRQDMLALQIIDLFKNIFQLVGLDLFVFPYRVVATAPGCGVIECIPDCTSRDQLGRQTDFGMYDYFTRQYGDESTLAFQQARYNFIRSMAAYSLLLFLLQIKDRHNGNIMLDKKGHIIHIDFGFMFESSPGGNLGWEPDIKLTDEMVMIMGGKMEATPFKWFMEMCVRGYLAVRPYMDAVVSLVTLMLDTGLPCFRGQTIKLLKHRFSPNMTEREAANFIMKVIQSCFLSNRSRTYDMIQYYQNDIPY

[4] = molecular target: Serine/threonine-protein kinase 24 (Homo sapiens, UniProt Q9Y6E0); assay: Inhibition of MST3 in human HeLa cells lysate at 50 uM pre incubated for 15 mins followed by ATP acyl phosphate probe addition and measured after 10 mins by LC-MS/MS analysis relative to control; assay type: subcellular; conditions: time 25.0 min
Sequence of Serine/threonine-protein kinase 24 (Q9Y6E0 whole entry, looked up): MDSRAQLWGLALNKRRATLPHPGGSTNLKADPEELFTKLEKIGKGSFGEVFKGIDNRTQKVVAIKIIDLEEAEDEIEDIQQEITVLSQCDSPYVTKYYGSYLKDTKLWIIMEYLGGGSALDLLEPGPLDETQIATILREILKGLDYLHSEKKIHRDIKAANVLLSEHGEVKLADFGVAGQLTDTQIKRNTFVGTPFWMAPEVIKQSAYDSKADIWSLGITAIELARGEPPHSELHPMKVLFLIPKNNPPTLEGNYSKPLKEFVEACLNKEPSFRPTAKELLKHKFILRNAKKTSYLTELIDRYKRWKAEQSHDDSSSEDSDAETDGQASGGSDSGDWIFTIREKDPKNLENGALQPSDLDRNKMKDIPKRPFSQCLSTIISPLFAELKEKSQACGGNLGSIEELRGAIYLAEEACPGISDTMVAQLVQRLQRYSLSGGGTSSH

[5] = Inhibition of HGK/MINK/TNIK in human HeLa cells lysate at 50 uM pre incubated for 15 mins followed by ATP acyl phosphate probe addition and measured after 10 mins by LC-MS/MS analysis relative to control; conditions: 25 min, condition cancer
[6] = molecular target: T2, Calcium/calmodulin-dependent protein kinase type II subunit gamma (Homo sapiens, UniProt Q13555); assay: Inhibition of CAMK2g in human HeLa cells lysate at 10 uM pre incubated for 15 mins followed by ADP acyl phosphate probe addition and measured after 10 mins by LC-MS/MS analysis relative to control; assay type: subcellular; conditions: time 25.0 min
T2 sequence (Q13555 whole entry, the tested form may be a part): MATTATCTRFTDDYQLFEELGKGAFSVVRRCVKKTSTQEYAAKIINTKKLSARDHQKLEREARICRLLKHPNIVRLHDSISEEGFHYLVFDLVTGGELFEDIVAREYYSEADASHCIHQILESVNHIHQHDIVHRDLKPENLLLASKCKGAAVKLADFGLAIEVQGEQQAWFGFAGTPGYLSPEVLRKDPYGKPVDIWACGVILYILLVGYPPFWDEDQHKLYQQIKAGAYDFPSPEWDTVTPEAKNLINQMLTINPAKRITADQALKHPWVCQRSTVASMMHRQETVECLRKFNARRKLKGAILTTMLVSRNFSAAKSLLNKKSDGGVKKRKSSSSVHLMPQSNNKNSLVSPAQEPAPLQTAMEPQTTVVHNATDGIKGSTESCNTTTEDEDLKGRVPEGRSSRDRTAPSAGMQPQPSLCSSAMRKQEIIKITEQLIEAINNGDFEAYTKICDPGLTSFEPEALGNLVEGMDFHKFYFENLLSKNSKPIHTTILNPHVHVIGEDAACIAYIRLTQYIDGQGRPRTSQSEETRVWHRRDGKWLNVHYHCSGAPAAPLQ
Outline: (§1)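 KiNativ-type profiling in HeLa lysate (5 mg/mL total protein). Lysate preincubated 15 min with inhibitor at 50, 10, 2, 0.8 or 0 μM, then ATP or ADP acylphosphate probe added (5 μM final) for 10 min. Reaction stopped with urea and analysed by targeted MS, using up to four fragment ions per kinase peptide-probe conjugate. % inhibition calculated against untreated lysate. Duplicate reactions.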

[7] = molecular target: Rho-associated protein kinase (Homo sapiens, UniProt O75116+Q13464); assay: Inhibition of ROCK1/2 in human HeLa cells lysate at 2 uM pre incubated for 15 mins followed by ATP acyl phosphate probe addition and measured after 10 mins by LC-MS/MS analysis relative to control; assay type: subcellular; conditions: time 25.0 min
[8] = molecular target: Serine-protein kinase ATM (Homo sapiens, UniProt Q13315); assay: Inhibition of ATM in human HeLa cells lysate pre incubated for 15 mins followed by ADP acyl phosphate probe addition and measured after 10 mins by LC-MS/MS analysis; assay type: subcellular; outline: as §1
[9] = molecular target: T3, Interleukin-1 receptor-associated kinase 4 (Homo sapiens) (UniProt Q9NWZ3); assay: Inhibition of IRAK4 in human HeLa cells lysate at 2 uM pre incubated for 15 mins followed by ADP acyl phosphate probe addition and measured after 10 mins by LC-MS/MS analysis relative to control; assay type: subcellular; conditions: time 25.0 min
T3 sequence (whole entry): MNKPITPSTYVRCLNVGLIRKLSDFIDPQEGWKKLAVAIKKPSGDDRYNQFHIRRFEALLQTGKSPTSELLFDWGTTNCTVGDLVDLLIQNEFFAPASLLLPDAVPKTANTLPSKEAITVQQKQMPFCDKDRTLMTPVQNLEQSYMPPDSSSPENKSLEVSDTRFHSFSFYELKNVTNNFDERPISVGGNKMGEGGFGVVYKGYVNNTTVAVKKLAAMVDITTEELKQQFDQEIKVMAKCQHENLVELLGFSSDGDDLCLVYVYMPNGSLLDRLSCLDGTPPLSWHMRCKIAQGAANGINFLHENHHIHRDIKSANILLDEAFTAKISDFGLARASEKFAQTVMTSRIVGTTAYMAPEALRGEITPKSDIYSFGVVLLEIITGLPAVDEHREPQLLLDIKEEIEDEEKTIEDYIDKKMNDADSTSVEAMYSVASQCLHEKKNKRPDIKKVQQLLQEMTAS

[10] = molecular target: T2, Calcium/calmodulin-dependent protein kinase type II subunit gamma; assay: Inhibition of CAMK2g in human HeLa cells lysate at 10 uM pre incubated for 15 mins followed by ATP acyl phosphate probe addition and measured after 10 mins by LC-MS/MS analysis relative to control; assay type: subcellular; conditions: time 25.0 min; outline: as §1
[11] = molecular target: Phosphatidylinositol 4-kinase beta (Homo sapiens, UniProt Q9UBF8); assay: Inhibition of PIK4CB in human HeLa cells lysate at 50 uM pre incubated for 15 mins followed by ATP acyl phosphate probe addition and measured after 10 mins by LC-MS/MS analysis relative to control; assay type: subcellular; conditions: time 25.0 min
Sequence of Phosphatidylinositol 4-kinase beta (Q9UBF8 2-816 limits assumed): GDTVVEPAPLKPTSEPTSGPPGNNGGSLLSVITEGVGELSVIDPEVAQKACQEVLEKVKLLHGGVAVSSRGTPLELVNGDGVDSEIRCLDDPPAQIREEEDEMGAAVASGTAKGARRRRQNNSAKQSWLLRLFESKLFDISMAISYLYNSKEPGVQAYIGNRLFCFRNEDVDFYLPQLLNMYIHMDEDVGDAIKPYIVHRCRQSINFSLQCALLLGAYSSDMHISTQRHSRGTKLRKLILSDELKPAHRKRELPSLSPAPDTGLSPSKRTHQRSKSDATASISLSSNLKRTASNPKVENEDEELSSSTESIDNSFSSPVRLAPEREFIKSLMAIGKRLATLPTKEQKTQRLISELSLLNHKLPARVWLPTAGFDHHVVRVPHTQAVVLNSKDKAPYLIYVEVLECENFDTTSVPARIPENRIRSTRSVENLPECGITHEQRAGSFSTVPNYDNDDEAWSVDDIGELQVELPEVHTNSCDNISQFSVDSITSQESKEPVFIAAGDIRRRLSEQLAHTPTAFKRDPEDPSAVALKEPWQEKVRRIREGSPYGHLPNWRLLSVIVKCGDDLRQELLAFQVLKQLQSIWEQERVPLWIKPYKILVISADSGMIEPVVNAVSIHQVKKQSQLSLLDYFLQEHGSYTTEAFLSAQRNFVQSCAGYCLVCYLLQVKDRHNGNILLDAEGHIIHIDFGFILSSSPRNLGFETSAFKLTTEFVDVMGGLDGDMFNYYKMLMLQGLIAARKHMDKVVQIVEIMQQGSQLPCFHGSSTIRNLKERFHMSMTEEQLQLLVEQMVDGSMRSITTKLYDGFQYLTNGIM

[12] = molecular target: Phosphatidylinositol 5-phosphate 4-kinase type-2 beta (Homo sapiens) (UniProt P78356); assay: Inhibition of PIP5K2B in human HeLa cells lysate at 50 uM pre incubated for 15 mins followed by ATP acyl phosphate probe addition and measured after 10 mins by LC-MS/MS analysis relative to control; assay type: subcellular; conditions: time 25.0 min
Sequence of Phosphatidylinositol 5-phosphate 4-kinase type-2 beta (Homo sapiens) (P78356 whole entry): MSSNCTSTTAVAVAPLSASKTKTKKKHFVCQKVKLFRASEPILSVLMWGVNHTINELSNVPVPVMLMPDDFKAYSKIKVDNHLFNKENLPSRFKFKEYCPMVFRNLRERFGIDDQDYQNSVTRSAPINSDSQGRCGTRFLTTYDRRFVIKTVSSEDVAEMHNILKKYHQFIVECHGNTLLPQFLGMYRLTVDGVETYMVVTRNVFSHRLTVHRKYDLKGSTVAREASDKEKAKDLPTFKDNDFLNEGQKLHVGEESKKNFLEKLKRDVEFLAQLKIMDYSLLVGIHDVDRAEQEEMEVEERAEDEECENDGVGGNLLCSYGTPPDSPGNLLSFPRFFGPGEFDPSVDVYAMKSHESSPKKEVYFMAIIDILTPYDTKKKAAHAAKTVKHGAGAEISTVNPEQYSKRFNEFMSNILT

With `CCOc1cc(N2CCC(O)CC2)ccc1Nc1ncc2c(n1)N(C)c1ccccc1C(=O)N2C` the Activity [1] was 7.8%, the IC50 [2] was 49 µM and the inhibition [3] was 58%. The inhibition [4] was -4.6%, the inhibition at 50 µM [5] was -2.6% and the inhibition [6] was -2.3%. For the same molecule, the inhibition [7] was 0.1%, the IC50 [8] was > 50 µM and the inhibition [9] was 12.7%. It also gave an inhibition [10] of -8.6%, an inhibition [11] of 52.2% and an inhibition [12] of 6.9%.
